Data from paper PMC9899605 (Cancer Science, 2022).
Read-outs that look alike come from different tables or passages of the source.

Key:
NIH/3T3_EGFR vIII = experiment: Growth inhibition assay, NIH/3T3_EGFR vIII; format: cell-based; conditions: 72 h, read-out: GI50 (nmol/L), mean ± SD
HER2/S310F = HER2/S310F (Homo sapiens, UniProt P04626, S310F); experiment: In-Cell Western phospho-HER2, MCF10A_HER2/S310F; format: cell-based
How it was run: (§1)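 MCF10A cells stably expressing WT or mutant HER2 were seeded at 1.0 × 10⁴ cells/well in 96-well plates. They were exposed to test compound for 4 h. HER2-Tyr1196 phosphorylation was quantified by In-Cell Western, and IC50 was calculated.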

HER2/V777L = HER2/V777L (Homo sapiens, UniProt P04626, V777L); experiment: In-Cell Western phospho-HER2, MCF10A_HER2/V777L; format: cell-based
How it was run: as §1

HER2/V842I = HER2/V842I (Homo sapiens, UniProt P04626, V842I); experiment: In-Cell Western phospho-HER2, MCF10A_HER2/V842I; format: cell-based
How it was run: as §1

A-431 = experiment: Growth inhibition assay, A-431; format: cell-based; conditions: Homo sapiens, A-431, 72 h, read-out: GI50 (nmol/L), mean ± SD
How it was run: (§2)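 Cell lines were STR-authenticated; MCF10A lines stably express mutant HER2. Test compounds were dissolved in DMSO and added to the cells. Growth was assessed 3 days after treatment, and GI50 was derived as the mean of three independent experiments.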

HCC827 = experiment: Growth inhibition assay, HCC827; format: cell-based; conditions: Homo sapiens, HCC827, 72 h, read-out: GI50 (nmol/L), mean ± SD
NCI-N87 = experiment: Growth inhibition assay, NCI-N87; format: cell-based; conditions: Homo sapiens, NCI-N87, 72 h, read-out: GI50 (nmol/L), mean ± SD
How it was run: as §2

[1] = system: NCI-H1975 EGFR D770_N771insSVD; experiment: Growth inhibition assay, NCI-H1975 EGFR D770_N771insSVD; format: cell-based; conditions: Homo sapiens, NCI-H1975, 72 h, read-out: GI50 (nmol/L), mean ± SD
[2] = in rodents, cited from earlier work
NCI-H460 = experiment: Growth inhibition assay, NCI-H460; format: cell-based; conditions: Homo sapiens, NCI-H460, 72 h, read-out: GI50 (nmol/L), mean ± SD
BT-474 = experiment: Growth inhibition assay, BT-474; format: cell-based; conditions: Homo sapiens, BT-474, 72 h, read-out: GI50 (nmol/L), mean ± SD
How it was run: as §2

NCI-H1975 = experiment: Growth inhibition assay, NCI-H1975; format: cell-based; conditions: Homo sapiens, NCI-H1975, 72 h, read-out: GI50 (nmol/L), mean ± SD
NCI-H1781 = experiment: Growth inhibition assay, NCI-H1781; format: cell-based; conditions: Homo sapiens, NCI-H1781, 72 h, read-out: GI50 (nmol/L), mean ± SD
How it was run: as §2

MCF10A_HER2/insYVMA = experiment: Growth inhibition assay, MCF10A_HER2/insYVMA; format: cell-based; conditions: Homo sapiens, 72 h, read-out: GI50 (nmol/L), mean ± SD
How it was run: as §2

HER2/L755S = HER2/L755S (Homo sapiens, UniProt P04626, L755S); experiment: In-Cell Western phospho-HER2, MCF10A_HER2/L755S; format: cell-based
How it was run: as §1

panel of 257 kinases = experiment: Kinase selectivity panel; format: biochemical; conditions: poziotinib at 300 nmol/L (100-fold IC50 of WT HER2); of 257 kinases tested
How it was run: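 Test compound was screened at a single concentration against a 257-kinase panel. Peptide phosphorylation was quantified by mobility shift or IMAP assay, and percent inhibition was calculated. IC50s for off-target kinases were measured as singlets in duplicate mode.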

WT HER2 = WT HER2 (Homo sapiens, UniProt P04626); experiment: In-Cell Western phospho-HER2, MCF10A_HER2; format: cell-based
How it was run: as §1

[3] = system: NCI-N87-luc intracranial xenograft; experiment: Intracranial xenograft model, NCI-N87-luc; format: in vivo, BALB/cAJcl-nu/nu mice; conditions: poziotinib once daily
HER2/insYVMA = HER2/insYVMA (Homo sapiens, UniProt P04626, INS775YVMA); experiment: In-Cell Western phospho-HER2, MCF10A_HER2/insYVMA; format: cell-based
How it was run: as §1

[4] = system: HER2/HER3 signaling in SK-BR-3 cell line; experiment: Western blot of HER2 signaling pathway in SK-BR-3 cells; format: cell-based; conditions: SK-BR-3, 30–300 nmol/L

C=CC(=O)N1CCC(Oc2cc3c(Nc4ccc(Cl)c(Cl)c4F)ncnc3cc2OC)CC1 [Poziotinib, poziotinib]
GI50 (NIH/3T3_EGFR vIII): 12.7 ± 15.1 nmol/L
IC50 (HER2/S310F): 0.932 ± 0.038 nM
IC50 (HER2/V777L): 0.819 ± 0.121 nM
IC50 (HER2/V842I): 1.84 ± 0.24 nM
GI50 (A-431): 0.695 ± 0.174 nmol/L
GI50 (HCC827): 2.17 ± 0.75 nmol/L
GI50 (NCI-N87): 0.345 ± 0.159 nmol/L
GI50 [1]: 3.87 ± 2.04 nmol/L
Kp,uu,brain ([2]; no reference given): 0.06
GI50 (NCI-H460): > 1000 nmol/L
GI50 (BT-474): 0.508 ± 0.267 nmol/L
GI50 (NCI-H1975): 14.2 ± 7.5 nmol/L
GI50 (NCI-H1781): 2.47 ± 1.35 nmol/L
GI50 (MCF10A_HER2/insYVMA): 8.27 ± 0.93 nmol/L
IC50 (HER2/L755S): 3.52 ± 0.18 nM
number of kinases inhibited at >50% of enzymatic activity (panel of 257 kinases): 41
IC50 (WT HER2): 1.06 ± 0.13 nM
antitumor effect (total flux) [3]: failed to show tumor regression
IC50 (HER2/insYVMA): 0.956 ± 0.132 nM

Cc1cc(Nc2ncnc3ccc(NC4=NC(C)(C)CO4)cc23)ccc1Oc1ccn2ncnc2c1 [Tucatinib, tucatinib]
GI50 (NIH/3T3_EGFR vIII): > 1000 nmol/L
GI50 (A-431): > 1000 nmol/L
GI50 (HCC827): > 1000 nmol/L
GI50 (NCI-N87): 12.2 ± 8.6 nmol/L
GI50 [1]: > 1000 nmol/L
phosphorylation of HER2, HER3, and their downstream proteins [4]: inhibited
phosphorylation of HER3 and its downstream targets, AKT and ERK, at 48 h ([4]; 48 h): increased
GI50 (NCI-H460): > 1000 nmol/L
GI50 (BT-474): 8.88 ± 8.19 nmol/L
GI50 (NCI-H1975): > 1000 nmol/L
GI50 (NCI-H1781): 229 ± 149 nmol/L
GI50 (MCF10A_HER2/insYVMA): > 1000 nmol/L

C[C@H]1Oc2cc(cnc2N)-c2c(nn(C)c2C#N)CN(C)C(=O)c2ccc(F)cc21 [lorlatinib]
Kp,uu,brain [2]: 0.21

C=CC(=O)Nc1cc(Nc2nccc(-c3cn(C)c4ccccc34)n2)c(OC)cc1N(C)CCN(C)C [Osimertinib, osimertinib]
GI50 (NIH/3T3_EGFR vIII): 253 ± 56 nmol/L
GI50 (HCC827): 13.6 ± 10 nmol/L
GI50 (NCI-N87): 13.5 ± 8.3 nmol/L
GI50 [1]: 154 ± 55 nmol/L
Kp,uu,brain [2]: approximately 0.21
GI50 (NCI-H460): > 1000 nmol/L
GI50 (BT-474): 15.4 ± 12 nmol/L
GI50 (NCI-H1781): 82 ± 10 nmol/L
GI50 (MCF10A_HER2/insYVMA): > 1000 nmol/L
